Compound activity as filed in PubChem BioAssay.
MrgX1 allo act = allosterically activates human MrgX1 receptor signaling. Q96LB2. MrgX1-HEK293, Fluo-4 calcium flux, FDSS; hits give high values. B-score at 10 µM. 310,000 compounds, 0.63% hits;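 active = plate-corrected calcium response at least 3 library SD above typical, normal starting fluorescence, not activating the receptor alone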;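 note: compound read alongside a low EC10 to EC30 dose of BAM8-22 agonist; peak minus trough fluorescence over baseline measured at the second addition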
Target sequence (Q96LB2 whole entry, looked up): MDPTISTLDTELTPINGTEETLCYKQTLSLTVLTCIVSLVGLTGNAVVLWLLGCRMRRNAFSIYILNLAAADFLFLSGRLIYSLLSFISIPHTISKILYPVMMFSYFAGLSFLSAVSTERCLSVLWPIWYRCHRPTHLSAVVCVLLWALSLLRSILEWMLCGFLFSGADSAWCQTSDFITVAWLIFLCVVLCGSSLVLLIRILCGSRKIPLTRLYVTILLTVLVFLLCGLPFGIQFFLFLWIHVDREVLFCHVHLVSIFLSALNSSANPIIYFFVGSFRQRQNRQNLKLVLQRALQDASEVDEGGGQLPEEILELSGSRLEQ
RGS4 act = RGS4 potentiation or activation; HEK293 M3R/inducible RGS4, carbachol calcium flux Fluo4; hits give low values; B-score at 10 µM; 310,000 compounds, 0.92% hits;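 active = B-score of the integrated calcium signal more than 4 SD below the library mean, with starting fluorescence not abnormally high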;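 note: negative B-score means reduced calcium response which marks RGS4 activation or potentiation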
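Reagent: ECmax carbachol challenge; Test system: M3R-expressing HEK293 line, RGS4 induced by doxycycline; Schedule: overnight RGS4 induction, 30 min dye load 37 °C, 20 min compound RT; Detection: calcium dye Fluo4 fluorescence; Read-out: Agonist-evoked peak-minus-minimum fluorescence over baseline, integrated ratio, B score.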
MrgX1 antag = blocks BAM8-22 activation of human MrgX1 receptor; Q96LB2; MRGX1-HEK293 calcium flux, Fluo-4, BAM8-22 antagonism; hits give low values; B-score at 10 µM; 310,000 compounds, 1.3% hits; AID 588676;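 active = calcium-response B-score plate-corrected more than 3 library SD below zero, starting fluorescence within 5 deviations, no agonist response on first addition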;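 note: peak minus trough fluorescence over baseline after final BAM8-22 challenge near maximal dose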
MrgX1 ag = human MrgX1 receptor agonism, primary screen. Q96LB2. AID 588627. MrgX1-HEK293 cells, Fluo-4 calcium fluorescence, agonist mode; hits give high values. 310,000 compounds, 0.44% hits. B-score at 10 µM;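 active = calcium response B-score plate-corrected fluorescence ratio at least 3 library SD, with starting fluorescence B-score inside 5 SD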
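times = overnight plating, then 30 min 37 °C plus 30 min room-temperature dye loading | assay system = stable human MrgX1 HEK293 cell line | input = fifteen thousand cells per well | signal = kinetic calcium dye fluorescence, Fluo-4 NW | dosing = compound delivered in addition one of three | read-out = B-scored fluorescence response ratio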
RGS4 inh = human RGS4 inhibition. 310,000 compounds, 0.45% hits. HEK293 M3R/RGS4 inducible, Fluo-4 calcium flux; hits give high values; triggered by carbachol at its EC20. B-score at 10 µM. P49798;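 active = B-score, a plate-corrected calcium signal, over three deviations above library mean, with baseline fluorescence within five deviations of library mean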;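 note: RGS4 expression induced by doxycycline in cells with stable M3 receptor; B-score is computed from the integrated fluorescence ratio over baseline after carbachol; higher B-score means a larger calcium signal and so more RGS4 inhibition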
Target sequence (P49798 whole entry, looked up): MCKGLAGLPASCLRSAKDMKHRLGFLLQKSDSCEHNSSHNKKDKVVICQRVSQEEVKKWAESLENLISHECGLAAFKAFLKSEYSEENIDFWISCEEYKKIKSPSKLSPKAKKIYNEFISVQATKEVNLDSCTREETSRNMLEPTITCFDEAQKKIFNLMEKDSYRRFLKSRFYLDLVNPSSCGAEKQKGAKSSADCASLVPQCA
RGS4 inh valid = RGS4 inhibitor validation; calcium response, % at 10 µM; 1,700 compounds, 65% hits; HEK293 M3R/RGS4, carbachol calcium Fluo-4 fluorescence; carbachol added at its EC20; 0 = buffer wells, 100 = carbachol control; shares compounds with RGS4 inh;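 active = duplicate-averaged calcium response above the buffer-only control mean plus 5 SD of those controls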;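 note: integrated fluorescence ratio F max minus min over baseline F0; higher response in RGS4-induced cells means RGS4 inhibition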
RGS4 uninduced = counter-screen for RGS4 inhibitors: effect in non-induced cells; shares compounds with RGS4 inh; HEK293 M3R non-induced, carbachol calcium Fluo-4; submaximal (EC20) carbachol stimulus; buffer wells 0%, carbachol control wells 100%; activity (percent), % at 10 µM; 1,900 compounds, 20% hits; AID 493000; call rule not given here;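 note: RGS4 induction absent so cells express M3R without RGS4; higher means more calcium signal and flags a non-specific hit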
RGS4 inh ctr2 = second RGS4 inhibitor counter-screen in uninduced cells lacking carbachol; shares compounds with RGS4 inh; HEK293 M3R/RGS4 non-induced, Fluo-4 calcium, no carbachol; normalised: buffer wells 0%, carbachol wells 100%; 1,900 compounds, 22% hits; calcium response (agonist-mode artifact), % at 10 µM;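 active = duplicate-averaged calcium rise in uninduced cells above buffer wells' mean plus 5 SD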
Active calls of the source: *; i = inactive; . = no result shown. Hits are enriched below; roughly 3.5% of the tested compounds scored in any of these assays.

SMILES	MrgX1 allo act	RGS4 act	MrgX1 antag	MrgX1 ag	RGS4 inh	RGS4 inh valid	RGS4 uninduced	RGS4 inh ctr2
Cc1ccc(NC(=O)c2cccnc2)cc1S(=O)(=O)N(C)C	i	i	i	i	i	.	.	.
COc1cc(/C=C2\S/C(=N/S(=O)(=O)c3ccccc3)NC2=O)c([N+](=O)[O-])cc1OC	i	i	i	i	6.8*	30%*	68%*	i
FC(F)(F)c1ccc(N=Cc2sc(N3CCOCC3)nc2-c2ccccc2)cc1	i	i	i	i	5.5*	5.5%*	i	i
Cc1cc(NC(=O)CSc2nc(-c3ccc(F)cc3)cs2)no1	i	i	i	i	i	.	.	.
c1coc(C2=Nc3cccc4cccc(c34)N2)c1	i	i	i	i	13*	30%*	i	i
Cc1cccc(C(=O)NC(=S)Nc2ccccc2C(=O)O)c1	i	i	i	i	i	.	.	.
Cc1cc(NS(=O)(=O)c2ccc(Nc3nc(-c4ccc(C)c(C)c4)cs3)cc2)no1	i	i	i	i	i	i	34%*	i
CN1CCCN(C(=O)CSc2ccccc2)CC1	i	i	i	i	i	.	.	.
CCn1c(C)cc(O)c(C(=O)Nc2cccc(Cl)c2)c1=O	i	i	i	i	i	.	.	.
O=C(N/N=C\c1cccnc1)c1ccc(Br)s1	i	i	i	i	i	.	.	.
Cn1c(=O)c2c(-c3ccccc3)n(-n3cnnc3)cc2n(C)c1=O	i	i	i	i	5.4*	11%*	i	i
O=C(CSc1nc2ccccc2[nH]1)N=Nc1c(O)[nH]c2ccccc12	i	i	i	i	5*	i	i	i
CC(=O)C1=C(O)C(=O)N(c2cc(C(C)(C)C)on2)C1c1ccc(C(C)C)cc1 (stereo not drawn)	i	i	i	i	i	i	i	56%*
CCOC(=O)N1CCN(S(=O)(=O)c2ccc(C(=O)N(CCCN(C)C)c3nc4ccc(Cl)cc4s3)cc2)CC1	i	i	i	i	i	.	.	.
Cc1ccc(C(=O)C2=C(O)C(=O)N(Cc3ccco3)C2c2cccc(Cl)c2)o1 (stereo not drawn)	i	i	i	i	i	.	.	.
Cc1ccc(C(C)C)c(OCCNC(=O)c2cncc(Br)c2)c1	i	i	i	i	i	.	.	.
CN(C)/N=C/C=C1\CC/C(=C\c2ccc(F)c(F)c2)C1=O	i	i	i	i	i	.	i	16%*
O=C(/C=C/c1cccc([N+](=O)[O-])c1)c1cccs1	i	i	i	35*	4.8*	i	i	i
Cc1sc2nc(CN(Cc3ccccc3)C(=O)NC3CCCCC3)[nH]c(=O)c2c1C	i	i	i	i	5.1*	i	i	i
Cc1ccc2c(c1)c1c(n2CC(O)Cn2c(C)nc3ccccc32)/C(=N\O)CCC1 (stereo not drawn)	i	i	i	i	15*	42%*	i	i
COc1cccc(C(=O)NCCC2=CCCCC2)c1OC	i	i	i	i	i	.	.	.
O=c1c2c(-c3ccccc3)csc2ncn1/N=C/c1ccc(O)c([N+](=O)[O-])c1	i	i	i	i	i	.	.	.
CC1CCCCN1CC(=O)Nc1ccc(N2CCCCCC2)cc1 (stereo not drawn)	i	i	i	i	i	.	.	.
CN(CC(=O)Nc1ccc(Cl)c(C(F)(F)F)c1)C(=O)c1ccc(N2CCOCC2)c([N+](=O)[O-])c1	i	i	i	i	5.4*	12%*	i	7.5%*
c1ccc(-c2ccc(-c3ccncn3)cc2)cc1	i	i	i	i	i	.	.	.
SMILES	MrgX1 allo act	RGS4 act	MrgX1 antag	MrgX1 ag	RGS4 inh	RGS4 inh valid	RGS4 uninduced	RGS4 inh ctr2
Cc1ccc(-c2csc(NC(=O)CSc3nc(C)cc(=O)[nH]3)n2)cc1	i	i	i	i	13*	12%*	i	i
COc1ccc(Cl)cc1NC(=O)c1cc(-c2ccc(C)cc2O)n[nH]1	i	i	i	i	i	.	i	i
Cc1nn(-c2ccccc2)c(C)c1/C=N/NC(=O)c1cc(-c2cccs2)[nH]n1	i	i	i	i	i	.	.	.
COc1ccc(N2C(=O)CC(Sc3nnc(-c4ccccc4F)n3C)C2=O)cc1 (stereo not drawn)	i	i	i	i	i	.	.	.
O=C(O)C(Cc1ccccc1)n1cccc1 (stereo not drawn)	i	i	i	i	i	.	.	.
Cc1ccc(N2C(=O)CC(Sc3nc(C)cc(C)n3)C2=O)cc1 (stereo not drawn)	i	i	i	i	i	.	.	.
CCN1CCN(C(=O)C2COc3ccccc3O2)CC1 (stereo not drawn)	i	i	i	i	i	.	.	.
CCOc1cc(CNc2ccc(N3CCCC3)cc2)cc(Cl)c1OC	i	i	i	i	5.1*	14%*	i	i
COc1ccccc1CN(Cc1cc2cc3c(cc2[nH]c1=O)OCCO3)Cc1nnnn1Cc1ccco1	i	i	i	i	19*	7.5%*	i	12%*
COc1ccc(CNC(=O)CCNS(=O)(=O)c2ccc(C)cc2)cc1	i	i	i	i	i	i	i	i
NC(=O)C1CCN(c2ncnc3c(-c4ccccc4)nsc23)CC1	i	i	i	i	i	.	.	.
Cc1[nH]n(-c2ccccc2)c(=O)c1Sc1ccc(Cl)cc1	i	i	i	i	i	.	.	.
O=C(Nc1nc(-c2ccc(F)c(F)c2)cs1)c1cc([N+](=O)[O-])ccc1N1CCOCC1	i	i	i	i	i	.	.	.
S=C(NCCCN1CCOCC1)NCCCN1CCOCC1	i	i	i	i	i	.	.	.
